The values that follow come from PubChem BioAssay AID504338 (NMMLSC, 2011).

Values without a mark were called inactive. Calls of active or inactive are those of the source.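 Rule for the calls: active = GFP response vs DMSO above 150% with enough events counted; inconclusive = fewer than 70 events counted for a yeast strain; inactive = the rest.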

The nature of this assay: yeast TOR reporter LAP4-GFP retest – cell-based, third cherry pick, flow cytometry, confirmation (AID 504338).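 Note: ratio to plate DMSO wells so 100% equals DMSO level rather than 0%.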 As to conditions: S. cerevisiae LAP4-GFP strain, 3 h, at 10 µM, active compounds read high. In short, it runs like this: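 material = yeast LAP4-GFP strain | medium = synthetic complete growth medium for yeast | doses = 10 µM, one concentration | schedule = compound exposure for 3 h at 30 °C | signal = flow cytometric GFP fluorescence | read-out basis = percent of mean DMSO-control median fluorescence | control set = rapamycin 400 ng/mL as positive control, DMSO wells as reference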
For the compound `COc1cccc2c(Cl)c(CCCl)c(C)nc12`, the GFP response vs DMSO was 104%.

On to `O=C(Nc1ccc(-c2nc3ccccc3o2)cc1)c1cccnc1`, for which the GFP response vs DMSO is 117%.

For the compound `COc1ccccc1Nc1nc(NCCCN(C)C)nc(N)c1[N+](=O)[O-]`, the GFP response vs DMSO is 103%.

For `O=C(O)c1ccc(C=NNC(=O)c2cccc3ccccc23)cc1`, the GFP response vs DMSO was 104%.

Take `C=CCNc1ncnc2ccc(Br)cc12`: the GFP response vs DMSO was 106%.

Turning to `C/C(=C\C(=O)c1ccc(Cl)cc1)Nc1ccc(Br)cc1`, the GFP response vs DMSO is 101%.

Regarding `CNc1nc(C)c([N+](=O)[O-])c(Nc2ccc(OC)cc2)n1`, the GFP response vs DMSO is 108%.

Regarding `O=C(N/N=C/c1ccccc1O)c1cccc2ccccc12`, the GFP response vs DMSO is 110%.

`O=C(O)c1ccc2cccnc2c1O`: the GFP response vs DMSO was 106%.

`Cc1ccc(Nc2cc(=O)[nH]c(=O)[nH]2)cc1Cl`: the GFP response vs DMSO is 103%.

`Cn1c(NCCCO)nc2c(c1=O)C1(CCCCC1)Cc1ccccc1-2`: the GFP response vs DMSO was 104%.

`Oc1ccc(F)c2cccnc12`: the GFP response vs DMSO was 106%.

`Cc1ccc2c(Cl)cc(Cl)c(O)c2n1`: the GFP response vs DMSO is 193% (active).

In the case of `COc1cccc2c(O)cc(=O)n(C)c12`, the GFP response vs DMSO is 104%.

As to `Cc1cn2c(N)c(C=C3C=C(Cl)C(=O)C(Cl)=C3)c(=O)nc2s1`, the GFP response vs DMSO is 108%.

With `Nc1ncnc(Nc2cc(Cl)cc(Cl)c2)c1[N+](=O)[O-]`, the GFP response vs DMSO was 101%.

As to `O=C(Nc1ccccc1Cl)ON=C1c2ccccc2-c2ccccc21`, the GFP response vs DMSO was 108%.

With `COc1ccccc1Nc1nc(NCC(C)C)nc(N)c1[N+](=O)[O-]`, the GFP response vs DMSO is 104%.

With `CC(=O)Nn1cnc2c(c1=O)C1(CCCC1)Cc1ccccc1-2`, the GFP response vs DMSO is 103%.

Take `CC(=O)C(CC(=O)N1CCCC1)C(=O)Nc1ccc(Cl)cc1` (centres undefined): the GFP response vs DMSO was 108%.

On to `COc1cc(=O)n(C)c2c(O)cccc12`, for which the GFP response vs DMSO was 101%.

For the compound `Cc1ccc(Nc2cc(=O)[nH]c(=O)[nH]2)cc1C`, the GFP response vs DMSO was 104%.

In the case of `Oc1c(Cl)cc(Cl)c2cccnc12`, the GFP response vs DMSO was 188% (active).

Take `Cc1nc(Nc2ccc(Br)cc2Br)c([N+](=O)[O-])c(=O)[nH]1`: the GFP response vs DMSO is 106%.

For `COCCCNc1nc(N)c([N+](=O)[O-])c(Nc2ccccc2OC)n1`, the GFP response vs DMSO is 106%.

For the compound `COc1cccc(OCc2cc(C(=O)N3CCN(C)C(c4ccccc4)C3)no2)c1` (centres undefined), the GFP response vs DMSO was 106%.

`CC1=NNC(=O)/C1=C\c1cn(-c2ccccc2)nc1-c1ccc(F)cc1`: the GFP response vs DMSO was 179% (active).

On to `COc1cccc(N/C=C/C(=O)c2ccc(C)cc2)c1`, for which the GFP response vs DMSO is 115%.

As to `OCc1ccc(O)c2ncccc12`, the GFP response vs DMSO was 101%.

For `COc1ccc(OC)c2c(=O)cc(C(=O)O)[nH]c12`, the GFP response vs DMSO is 104%.

For the compound `CCN(CC)C(=O)Oc1ccnc2cc(Cl)ccc12`, the GFP response vs DMSO was 101%.

With `Cc1ccc(C(=O)Nc2nc(-c3ccccn3)cs2)o1`, the GFP response vs DMSO was 103%.

`COc1ccc(N/C=C/C(=O)c2ccc(Cl)cc2)cc1`: the GFP response vs DMSO is 110%.

Consider `FC(F)Oc1cccc2cccnc12`, for which the GFP response vs DMSO was 101%.

With `COc1ccccc1-c1cc(C(F)(F)F)nc(S(C)(=O)=O)n1`, the GFP response vs DMSO is 128%.

With `COc1ccccc1OCc1cc(C(=O)N2CCN(C)C(c3ccccc3)C2)no1` (centres undefined), the GFP response vs DMSO is 106%.

On to `Cc1ccc(NC(=O)O/N=C2\CCCCC2c2ccc([N+](=O)[O-])cc2[N+](=O)[O-])cc1` (centres undefined), for which the GFP response vs DMSO is 103%.

With `Cc1ccc(NN2C(=O)C=C(c3ccccc3)C2=O)cc1`, the GFP response vs DMSO was 138%.

Turning to `CSc1ccccc1OCc1cc(C(=O)N2CCN(C)C(c3ccccc3)C2)no1` (centres undefined), the GFP response vs DMSO is 107%.
